Active and inactive are the calls of the source. No cut-off for these calls is given here.
Columns and labels:
[1] = tested on: Mus musculus; test: Inhibition of arachidonic acid-induced cysteinyl leukotriene production in mouse ear at 30 mg/kg, po administered 4 hrs before arachidonic acid challenge; assay type: functional
Summary of the method: (§1)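 Mice given 30 mg/kg orally in 0.5% methocel 4 h before AA (4 mg in 40 µL ethanol) on one ear, ethanol alone on the other. After 30 min, 6 mm punches weighed and assayed for LTB4 and CysLTs. n = 3/group; means ± SEM; two-tailed t-test versus vehicle.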

[2] = tested on: Mus musculus; test: Inhibition of arachidonic acid-induced LTB4 production in topically dosed mouse ear; assay type: functional, organism-based
Summary of the method: (§2)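 AA (4 mg/ear in ethanol) applied topically to mouse ear, compound applied topically at 0.01% or 0.1%. After 30 min, 6 mm ear punches weighed and assayed for CysLTs and LTB4. n = 3/group; means ± SEM; ANOVA with Dunnett's post hoc test, or t-test, versus vehicle.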

[3] = tested on: Mus musculus; test: Inhibition of arachidonic acid-induced LTB4 production in topically dosed mouse at 0.1%; assay type: functional; summary of the method: as §2
[4] = tested on: Blood; test: Inhibition of […]-induced LTB4 synthesis in human whole blood after 5 hrs; assay type: functional, tissue-based
[5] = tested on: Mus musculus; test: Inhibition of arachidonic acid-induced ear edema in mouse at 30 mg/kg, po administered 4 hrs before arachidonic acid challenge; assay type: functional; summary of the method: as §1
[6] = tested on: Blood; test: Inhibition of […]-induced LTB4 synthesis in rat whole blood after 15 mins; assay type: functional, tissue-based; details: 0.25 h
[7] = tested on: Rattus norvegicus; test: Skin irritant activity in abraded rat skin model at 10 mg/mL (2 mL), topical after 72 hrs; details: in vivo
[8] = tested on: Rattus norvegicus; test: Skin irritant activity in abraded rat skin model treated topically after 72 hrs; assay type: ADME, organism-based; details: in vivo, topical_or_ocular
Summary of the method: (§3)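 Healthy male rats shaved and skin abraded; 2 mL of 10 mg/mL solution in topical vehicle applied over 20% of body area, occluded 24 h, site then cleaned. Draize scoring for erythema/edema and body weight followed over 72 h.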

[9] = Solubility of the compound in water; assay type: physicochemical; details: buffer
[10] = tested on: Mus musculus; test: Inhibition of arachidonic acid-induced ear edema in topically dosed mouse at 1 to 10%; assay type: functional, organism-based
[11] = molecular target: Cytochrome P450 2C9 (Homo sapiens, UniProt P11712); test: Inhibition of CYP2C9; assay type: ADME
[12] = tested on: Mus musculus; test: Inhibition of arachidonic acid-induced cysteinyl leukotriene production in topically dosed mouse at 1 to 10%; assay type: functional, organism-based
[13] = tested on: Rattus norvegicus; test: Skin irritant activity in abraded rat skin model at 10 mg/mL (2 mL), topical after 72 hrs; details: in vivo; remark: listed apart in the source
[14] = tested on: Blood; test: Inhibition of […]-induced LTB4 synthesis in mouse whole blood after 15 mins; assay type: functional, tissue-based; details: 0.25 h
[15] = species: Rattus norvegicus; test: Toxicity in rat assessed as change in body weight after 72 hrs; assay type: organism-based; details: in vivo; summary of the method: as §3
[16] = molecular target: Cytochrome P450 2D6 (Homo sapiens, UniProt P10635); test: Inhibition of CYP2D6; assay type: ADME
[17] = molecular target: T1, Prostaglandin G/H synthase 2 (Homo sapiens, UniProt P35354); test: Inhibition of COX2
T1 sequence (P35354 whole entry): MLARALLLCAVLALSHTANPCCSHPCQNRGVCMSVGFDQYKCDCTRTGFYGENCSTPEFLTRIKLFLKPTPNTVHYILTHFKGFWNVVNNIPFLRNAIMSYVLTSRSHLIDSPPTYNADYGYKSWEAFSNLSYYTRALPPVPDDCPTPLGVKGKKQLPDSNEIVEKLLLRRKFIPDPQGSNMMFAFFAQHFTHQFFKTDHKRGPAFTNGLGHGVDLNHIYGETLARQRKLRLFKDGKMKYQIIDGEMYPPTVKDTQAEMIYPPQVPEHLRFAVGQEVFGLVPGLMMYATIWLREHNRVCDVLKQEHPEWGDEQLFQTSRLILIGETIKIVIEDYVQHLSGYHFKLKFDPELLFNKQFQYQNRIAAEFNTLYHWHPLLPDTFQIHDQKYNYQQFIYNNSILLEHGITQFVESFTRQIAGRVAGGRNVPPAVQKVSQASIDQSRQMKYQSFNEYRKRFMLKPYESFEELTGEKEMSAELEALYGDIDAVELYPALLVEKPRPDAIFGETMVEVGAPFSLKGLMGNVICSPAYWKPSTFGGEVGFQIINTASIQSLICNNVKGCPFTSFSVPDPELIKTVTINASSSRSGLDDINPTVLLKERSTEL

[18] = tested on: Mus musculus; test: Inhibition of arachidonic acid-induced LTB4 production in mouse ear at 30 mg/kg, po administered 4 hrs before arachidonic acid challenge; assay type: functional; summary of the method: as §1
[19] = Solubility of the compound in transcutol; assay type: physicochemical
[20] = tested on: Mus musculus; test: Inhibition of arachidonic acid-induced cysteinyl leukotriene production in topically dosed mouse at 0.1%; assay type: functional; summary of the method: as §2
[21] = molecular target: Cytochrome P450 3A4 (Homo sapiens, UniProt P08684); test: Inhibition of CYP3A4; assay type: ADME
[22] = Inhibition of […]-induced LTB4 synthesis in human leukocytes; assay type: functional, cell-based; details: Leukocyte
Summary of the method: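 Human leukocytes stimulated with calcium ionophore […]; LTB4 synthesis measured; IC50.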

[23] = tested on: Mus musculus; test: Inhibition of arachidonic acid-induced LTB4 production in topically dosed mouse at 1 to 10%; assay type: functional, organism-based
[24] = tested on: Blood; test: Inhibition of […]-induced LTB4 synthesis in rat whole blood after 4 hrs; assay type: functional, tissue-based
[25] = Solubility of the compound in propylene glycol; assay type: physicochemical
[26] = tested on: Blood; test: Inhibition of […]-induced LTB4 synthesis in mouse whole blood after 4 hrs; assay type: functional, tissue-based
[27] = molecular target: Prostaglandin G/H synthase 1 (Homo sapiens, UniProt P23219); test: Inhibition of COX1
[28] = Drug level in mouse plasma at 30 mg/kg, po after 4.5 hrs; details: read-out: Drug uptake
[29] = tested on: Blood; test: Inhibition of […]-induced LTB4 synthesis in human whole blood after 15 mins; assay type: functional, tissue-based; details: 0.25 h
[30] = tested on: Mus musculus; test: Inhibition of arachidonic acid-induced cysteinyl leukotriene production in topically dosed mouse ear; assay type: functional, organism-based; summary of the method: as §2
[31] = tested on: Mus musculus; test: Inhibition of arachidonic acid-induced ear edema in topically dosed mouse at 0.1%; assay type: functional; summary of the method: as §2
[32] = Terminal half life in rat at 1 mg/kg, iv; assay type: ADME, organism-based; design: dose 1 mg/kg, route intravenous; details: in vivo, read-out: beta t1/2 (converted)
Summary of the method: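 Rat given 1 mg/kg intravenously in 10% EtOH/40% PEG400/50% water; plasma concentration–time profile used for terminal half-life.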

[33] = molecular target: T2, Arachidonate 5-lipoxygenase-activating protein (Homo sapiens, UniProt P20292); test: Binding affinity to FLAP in human PMN by radioligand displacement assay
T2 sequence (P20292 whole entry): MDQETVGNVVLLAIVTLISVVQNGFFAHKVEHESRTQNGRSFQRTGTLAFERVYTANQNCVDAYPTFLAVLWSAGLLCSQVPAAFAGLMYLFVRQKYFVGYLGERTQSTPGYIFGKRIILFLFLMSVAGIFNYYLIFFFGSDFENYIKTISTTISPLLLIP
Summary of the method: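 Tritiated-ligand displacement from FLAP-containing membranes; IC50, n = 6.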

Chain of Cytochrome P450 2C9 (P11712 whole entry): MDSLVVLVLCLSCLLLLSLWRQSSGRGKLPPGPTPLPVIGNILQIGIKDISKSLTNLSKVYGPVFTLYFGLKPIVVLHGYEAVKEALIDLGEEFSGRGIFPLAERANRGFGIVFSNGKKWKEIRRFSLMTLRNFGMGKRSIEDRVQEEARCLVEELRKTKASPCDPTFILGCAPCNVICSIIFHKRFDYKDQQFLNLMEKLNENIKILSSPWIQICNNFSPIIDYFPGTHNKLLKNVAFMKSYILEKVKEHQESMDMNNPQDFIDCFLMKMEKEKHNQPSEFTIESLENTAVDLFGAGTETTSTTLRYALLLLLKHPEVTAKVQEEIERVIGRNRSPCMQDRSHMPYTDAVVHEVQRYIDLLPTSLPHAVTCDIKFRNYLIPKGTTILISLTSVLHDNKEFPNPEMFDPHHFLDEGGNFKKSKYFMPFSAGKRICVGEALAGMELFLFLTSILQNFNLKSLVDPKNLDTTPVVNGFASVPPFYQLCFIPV
Chain of Cytochrome P450 2D6 (P10635 whole entry): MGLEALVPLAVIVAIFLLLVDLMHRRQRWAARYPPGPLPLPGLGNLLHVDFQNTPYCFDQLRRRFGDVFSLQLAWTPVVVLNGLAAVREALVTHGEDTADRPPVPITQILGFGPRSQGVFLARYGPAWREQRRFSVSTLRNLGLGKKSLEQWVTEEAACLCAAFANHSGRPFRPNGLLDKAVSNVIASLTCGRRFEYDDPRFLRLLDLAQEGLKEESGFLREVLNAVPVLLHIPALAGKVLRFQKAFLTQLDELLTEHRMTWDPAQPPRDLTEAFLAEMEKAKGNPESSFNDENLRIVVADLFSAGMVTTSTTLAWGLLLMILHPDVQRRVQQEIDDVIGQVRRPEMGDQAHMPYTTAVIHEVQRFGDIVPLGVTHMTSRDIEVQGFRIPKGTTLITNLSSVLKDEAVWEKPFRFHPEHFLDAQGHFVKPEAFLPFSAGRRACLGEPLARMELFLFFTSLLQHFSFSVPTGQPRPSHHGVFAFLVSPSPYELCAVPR
Chain of Prostaglandin G/H synthase 1 (P23219 whole entry): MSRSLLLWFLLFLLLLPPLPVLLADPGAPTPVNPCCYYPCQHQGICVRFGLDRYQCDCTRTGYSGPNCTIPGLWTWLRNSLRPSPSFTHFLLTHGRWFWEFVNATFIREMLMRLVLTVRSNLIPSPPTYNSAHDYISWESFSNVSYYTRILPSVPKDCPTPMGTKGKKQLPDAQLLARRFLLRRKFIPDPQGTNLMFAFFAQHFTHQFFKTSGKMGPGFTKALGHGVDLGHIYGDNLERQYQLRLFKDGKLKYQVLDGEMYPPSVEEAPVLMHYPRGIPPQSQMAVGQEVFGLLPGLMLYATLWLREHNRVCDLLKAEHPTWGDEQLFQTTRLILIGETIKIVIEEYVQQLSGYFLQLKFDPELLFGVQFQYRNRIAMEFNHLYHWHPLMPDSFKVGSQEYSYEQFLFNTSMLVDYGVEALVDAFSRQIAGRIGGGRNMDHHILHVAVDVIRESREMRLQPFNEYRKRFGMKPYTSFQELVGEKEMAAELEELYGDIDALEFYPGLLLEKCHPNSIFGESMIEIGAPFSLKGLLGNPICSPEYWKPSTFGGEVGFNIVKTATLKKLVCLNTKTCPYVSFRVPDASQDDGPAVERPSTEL
Chain of Cytochrome P450 3A4 (P08684 whole entry): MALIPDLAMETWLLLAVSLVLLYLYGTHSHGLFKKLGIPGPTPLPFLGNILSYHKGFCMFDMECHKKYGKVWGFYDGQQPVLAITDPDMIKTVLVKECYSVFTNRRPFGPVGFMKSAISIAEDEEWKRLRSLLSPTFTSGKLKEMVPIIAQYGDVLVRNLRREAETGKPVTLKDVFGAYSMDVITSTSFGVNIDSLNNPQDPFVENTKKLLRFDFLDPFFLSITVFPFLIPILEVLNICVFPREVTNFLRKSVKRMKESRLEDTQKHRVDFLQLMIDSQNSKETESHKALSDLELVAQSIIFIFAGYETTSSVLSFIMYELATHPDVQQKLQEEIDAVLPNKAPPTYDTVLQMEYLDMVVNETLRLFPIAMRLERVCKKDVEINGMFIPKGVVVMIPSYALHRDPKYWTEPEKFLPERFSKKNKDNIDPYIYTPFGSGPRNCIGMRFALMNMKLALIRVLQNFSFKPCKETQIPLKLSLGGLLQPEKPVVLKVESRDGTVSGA

Q: For `COc1cnc(-c2ccc(Cn3c(CC(C)(C)C(=O)[O-])c(SC(C)(C)C)c4cc(OCc5ccc(C)cn5)ccc43)cc2)nc1.[Na+]`, which inhibition in vivo at 30 mg/kg [1] is on record?
A: 57%

Q: And the inhibition [2]?
A: Dose-dependent effect

Q: And the “inhibition (INH)” value [3]?
A: 55%

Q: And the IC50 [4]?
A: 81 nM

Q: What about the inhibition in vivo at 30 mg/kg [5] of the same compound?
A: 65%

Q: What about the IC50 [6] of the same compound?
A: 78 nM

Q: And the Activity [7]?
A: Non-toxic

Q: And the Activity [8]?
A: Non-toxic

Q: What about the solubility [9] of the same compound?
A: 10%

Q: What about the inhibition [10] of the same compound?
A: inactive

Q: What about the IC50 [11] of the same compound?
A: 4.5 µM

Q: And the inhibition [12]?
A: inactive

Q: And the Activity [13]?
A: Non-toxic

Q: What about the IC50 [14] of the same compound?
A: 26 nM

Q: And the Activity [15]?
A: Non-toxic

Q: And the IC50 [16]?
A: > 30 µM

Q: What about the IC50 [17] of the same compound?
A: > 100 µM

Q: What about the inhibition in vivo at 30 mg/kg [18] of the same compound?
A: 33%

Q: What about the solubility [19] of the same compound?
A: 15%

Q: And the “inhibition (INH)” value [20]?
A: 37%

Q: What about the IC50 [21] of the same compound?
A: 8.8 µM

Q: What about the IC50 [22] of the same compound?
A: 0.6 nM

Q: And the inhibition [23]?
A: inactive

Q: What about the IC50 [24] of the same compound?
A: 11 nM

Q: What about the solubility [25] of the same compound?
A: 75%

Q: What about the IC50 [26] of the same compound?
A: 4 nM

Q: What about the IC50 [27] of the same compound?
A: > 100 µM

Q: And the concentration at 4.5 h [28]?
A: 1500 nM

Q: And the IC50 [29]?
A: 161 nM

Q: And the inhibition [30]?
A: Dose-dependent effect

Q: And the “inhibition (INH)” value [31]?
A: 61%

Q: And the half-life [32]?
A: 120 min

Q: And the IC50 [33]?
A: 2 nM
